From ChEMBL document CHEMBL1123730, “Synthesis and pharmacological evaluation of a new class of 2-(2-aminothiazol-4-yl)-2-hydrazonoacetamido cephalosporins” (J Med Chem, 1987)
Values after ≈ are worked out from the molar mass of the structure shown.

Tests used:
Streptococcus = experiment: Geometrical average of minimum bactericidal concentration was determined in isosensitest broth against Streptococcus; assay type: functional
[1] = Serum level was determined at 5 min after an intravenous administration of 50 mg/kg in rats; assay type: ADME, organism-based; set-up: dose 50 mg/kg, route intravenous; conditions: rat, read-out: Serum level
Summary of the method: (§1)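 Dose 50 mg/kg in sterile water, iv or im, to Wistar rats 200-250 g, five per time point; killed at set intervals, blood centrifuged for serum. Antibiotic measured by agar diffusion on Nutrient Agar with E. coli ATCC 10536 (37 °C, 18 h), standards diluted in serum; detection limit 1 μg/mL. Mean ± SEM of five rats.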

[2] = Distribution (50 mg/kg) was determined in liver 60 min after intravenous administration; assay type: ADME, organism-based; conditions: read-out: Tissue distribution
Summary of the method: (§2)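 Wistar rats (200-250 g, groups of five) given 50 mg/kg in sterile water iv or im; killed at set times, lung, liver and kidney homogenized in 0.1 M pH 7.3 phosphate buffer (tissue:buffer 1:5). Drug assayed by agar diffusion on Nutrient Agar with E. coli ATCC 10536 (37 °C, 18 h); standards in phosphate buffer; detection limit 0.5 μg/mL; mean ± SEM.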

[3] = Serum level was determined at 30 min after an intravenous administration of 50 mg/kg in rats; assay type: ADME, organism-based; set-up: dose 50 mg/kg, route intravenous; conditions: rat, read-out: Serum level; summary of the method: as §1
Bacillus [4] = experiment: Geometrical average of minimum inhibitory concentration was determined in isosensitest broth against Bacillus; assay type: functional
[5] = Distribution (50 mg/kg) was determined in liver 120 min after intramuscular administration; assay type: ADME, organism-based; conditions: im, read-out: Tissue distribution; summary of the method: as §2
Klebsiella pneumoniae [6] = experiment: In vivo protective dose was determined in infected swiss mice (120/strain) infected ip with Klebsiella pneumoniae 102 with an inoculum size-0.5 mL of 10 E5 CFU/mL of suspension. Activity in range of 10.47-22.94
Staphylococcus = experiment: Geometrical average of minimum bactericidal concentration was determined in isosensitest broth against Staphylococcus (P); assay type: functional
[7] = Distribution (50 mg/kg) was determined in lung 30 min after intramuscular administration; assay type: ADME, organism-based; conditions: im, read-out: Tissue distribution; summary of the method: as §2
Neisseria perflava [8] = experiment: Geometrical average of minimum bactericidal concentration was determined in isosensitest broth against Neisseria perfl (1); assay type: functional
Proteus [9] = experiment: Geometrical average of minimum bactericidal concentration was determined in isosensitest broth against Proteus; assay type: functional, Proteus sp.
Alcaligenes [10] = experiment: Geometrical average of minimum bactericidal concentration was determined in isosensitest broth against Alcaligenes; assay type: functional
[11] = Distribution (50 mg/kg) was determined in kidney 120 min after intramuscular administration; assay type: ADME, organism-based; conditions: im, read-out: Tissue distribution; summary of the method: as §2
[12] = Distribution (50 mg/kg) was determined in kidney 30 min after intravenous administration; assay type: ADME, organism-based; conditions: read-out: Tissue distribution; summary of the method: as §2
[13] = Serum level was determined at 240 min after an intravenous administration of 50 mg/kg in rats; assay type: ADME, organism-based; set-up: dose 50 mg/kg, route intravenous; conditions: rat, read-out: Serum level; summary of the method: as §1
Salmonella typhimurium [14] = experiment: In vivo protective dose was determined in infected swiss mice (120/strain) infected ip with Salmonella Typhimurium T.O. with an inoculum size-0.5 mL of 10 E6 CFU/mL of suspension. Activity in range of 5.47-15.81; assay type: functional, Salmonella enterica subsp. enterica serovar Typhimurium; conditions: Salmonella enterica
[15] = Distribution (50 mg/kg) was determined in lung 120 min after intramuscular administration; assay type: ADME, organism-based; conditions: im, read-out: Tissue distribution; summary of the method: as §2
[16] = Serum level was determined at 60 min after an intravenous administration of 50 mg/kg in rats; assay type: ADME, organism-based; set-up: dose 50 mg/kg, route intravenous; conditions: rat, read-out: Serum level; summary of the method: as §1
[17] = Distribution (50 mg/kg) was determined in lung 5 min after intramuscular administration; assay type: ADME, organism-based; conditions: im, read-out: Tissue distribution; summary of the method: as §2
Escherichia coli [18] = experiment: In vivo protective dose was determined in infected swiss mice (120/strain) infected ip with Escherichia coli ISM with an inoculum size-0.5 mL of 10 E6 CFU/mL of suspension. Activity in range of 0.90-2.34; assay type: functional
[19] = Distribution (50 mg/kg) was determined in liver 15 min after intramuscular administration; assay type: ADME, organism-based; conditions: im, read-out: Tissue distribution; summary of the method: as §2
[20] = Distribution (50 mg/kg) was determined in liver 30 min after intramuscular administration; assay type: ADME, organism-based; conditions: im, read-out: Tissue distribution; summary of the method: as §2
[21] = Distribution (50 mg/kg) was determined in kidney 30 min after intramuscular administration; assay type: ADME, organism-based; conditions: im, read-out: Tissue distribution; summary of the method: as §2
[22] = Geometrical average of minimum inhibitory concentration was determined in isosensitest broth against gram-negative strains.; assay type: functional
[23] = Distribution (50 mg/kg) was determined in liver 60 min after intramuscular administration; assay type: ADME, organism-based; conditions: im, read-out: Tissue distribution; summary of the method: as §2
[24] = Distribution (50 mg/kg) was determined in kidney 5 min after intramuscular administration; assay type: ADME, organism-based; conditions: im, read-out: Tissue distribution; summary of the method: as §2
Salmonella = experiment: Geometrical average of minimum inhibitory concentration was determined in isosensitest broth against Salmonella; assay type: functional
[25] = Distribution (50 mg/kg) was determined in lung 60 min after intramuscular administration; assay type: ADME, organism-based; conditions: im, read-out: Tissue distribution; summary of the method: as §2
Proteus [26] = experiment: Geometrical average of minimum inhibitory concentration was determined in isosensitest broth against Proteus; assay type: functional, Proteus sp.
Klebsiella pneumoniae [27] = experiment: Minimum inhibitory concentration against Klebsiella pneumoniae 102; assay type: functional
Alcaligenes [28] = experiment: Geometrical average of minimum inhibitory concentration was determined in isosensitest broth against Alcaligenes; assay type: functional
Serratia [29] = experiment: Geometrical average of minimum bactericidal concentration was determined in isosensitest broth against Serratia; assay type: functional
[30] = Distribution (50 mg/kg) was determined in lung 15 min after intramuscular administration; assay type: ADME, organism-based; conditions: im, read-out: Tissue distribution; summary of the method: as §2
Staphylococcus aureus = experiment: Geometrical average of minimum inhibitory concentration was determined in isosensitest broth against Staphylococcus; assay type: functional
Serratia [31] = experiment: Geometrical average of minimum inhibitory concentration was determined in isosensitest broth against Serratia; assay type: functional
[32] = Distribution (50 mg/kg) was determined in kidney 60 min after intramuscular administration; assay type: ADME, organism-based; conditions: im, read-out: Tissue distribution; summary of the method: as §2
Pseudomonas = experiment: Geometrical average of minimum inhibitory concentration was determined in isosensitest broth against Pseudomonas; assay type: functional
Bacillus [33] = experiment: Geometrical average of minimum bactericidal concentration was determined in isosensitest broth against Bacillus; assay type: functional
[34] = Distribution (50 mg/kg) was determined in kidney 120 min after intravenous administration; assay type: ADME, organism-based; conditions: in vivo, 2 h; summary of the method: as §2
Escherichia coli [35] = experiment: Geometrical average of minimum bactericidal concentration was determined in isosensitest broth against Escherichia coli; assay type: functional
[36] = Distribution (50 mg/kg) was determined in lung 120 min after intravenous administration; assay type: ADME, organism-based; conditions: in vivo, 2 h; summary of the method: as §2
Salmonella typhimurium [37] = experiment: Minimum inhibitory concentration against Salmonella Typhimurium T.O was determined; assay type: functional, Salmonella enterica subsp. enterica serovar Typhimurium; conditions: Salmonella enterica
[38] = Half-life administered, intravenously; assay type: ADME, organism-based; conditions: in vivo, iv
Summary of the method: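 Wistar rats (200-250 g, groups of five) given 50 mg/kg in sterile water iv or im; killed at 5-360 min, serum separated. Levels by agar diffusion bioassay, E. coli ATCC 10536 test organism, 37 °C 18 h, standards in serum (detection limit 1 μg/mL); elimination half-life derived from serum time course.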

[39] = Distribution (50 mg/kg) was determined in lung 15 min after intravenous administration; assay type: ADME, organism-based; conditions: read-out: Tissue distribution; summary of the method: as §2
Neisseria perflava [40] = experiment: Geometrical average of minimum inhibitory concentration was determined in isosensitest broth against Neisseria perfl.; assay type: functional
[41] = Serum level was determined at 60 min after intramuscular administration of 50 mg/kg in rats; assay type: ADME, organism-based; set-up: dose 50 mg/kg, route intramuscular; conditions: rat, im, read-out: Serum level; summary of the method: as §1
[42] = Distribution (50 mg/kg) was determined in kidney 15 min after intramuscular administration; assay type: ADME, organism-based; conditions: im, read-out: Tissue distribution; summary of the method: as §2
Escherichia coli [43] = experiment: Geometrical average of minimum inhibitory concentration was determined in isosensitest broth against Escherichia coli; assay type: functional
[44] = Serum level was determined at 360 min after intramuscular administration of 50 mg/kg in rats; assay type: ADME, organism-based; set-up: dose 50 mg/kg, route intramuscular; conditions: rat, im, read-out: Serum level; summary of the method: as §1

`Cn1nnnc1SCC1=C(C(=O)O)N2C(=O)[C@@H](NC(=O)/C(=N/N)c3csc(N)n3)[C@H]2SC1` showed an MBC (Streptococcus) of 70.7 µg/mL (≈ 142 µM), a concentration at 5 min [1] of 231 µg/mL and a concentration at 1 h [2] of 9220 ng/g. It also gave a concentration at 0.5 h [3] of 87.2 µg/mL, an MIC (Bacillus [4]) of 42 µg/mL (≈ 84.6 µM) and a concentration at 2 h [5] of 5270 ng/g. It also gave an ED50 (Klebsiella pneumoniae [6]) of 15.5 mg/kg, an MBC (Staphylococcus) of 50 µg/mL (≈ 101 µM) and a concentration at 0.5 h [7] of 12200 ng/g. For the same compound, the MBC (Neisseria perflava [8]) was < 0.09 µg/mL, the MBC (Proteus [9]) was 2.45 µg/mL (≈ 4.93 µM) and the MBC (Alcaligenes [10]) was 12.5 µg/mL (≈ 25.2 µM). The concentration at 2 h [11] was 10200 ng/g, the concentration at 0.5 h [12] was 19600 ng/g and the concentration at 4 h [13] was 3.65 µg/mL. The ED50 (Salmonella typhimurium [14]) was 9.3 mg/kg, the concentration at 2 h [15] was ≤ 5000 ng/g and the concentration at 1 h [16] was 52.5 µg/mL. For the same compound, the concentration at 5 min [17] was ≤ 5000 ng/g, the ED50 (Escherichia coli [18]) was 1.45 mg/kg and the concentration at 0.25 h [19] was 15400 ng/g. For the same compound, the concentration at 0.5 h [20] was 22100 ng/g, the concentration at 0.5 h [21] was 36200 ng/g and the MIC [22] was 1.74 µg/mL (≈ 3.5 µM). For the same compound, the concentration at 1 h [23] was 15100 ng/g, the concentration at 5 min [24] was 6420 ng/g and the MIC (Salmonella) was 0.86 µg/mL (≈ 1.73 µM). The concentration at 1 h [25] was 7660 ng/g, the MIC (Proteus [26]) was 1.08 µg/mL (≈ 2.17 µM) and the MIC (Klebsiella pneumoniae [27]) was 1.56 µg/mL (≈ 3.14 µM). It also gave an MIC (Alcaligenes [28]) of 8.83 µg/mL (≈ 17.8 µM), an MBC (Serratia [29]) of 3.12 µg/mL (≈ 6.28 µM) and a concentration at 0.25 h [30] of 10700 ng/g. It also gave an MIC (Staphylococcus aureus) of 6.69 µg/mL (≈ 13.5 µM), an MIC (Serratia [31]) of 1.75 µg/mL (≈ 3.52 µM) and a concentration at 1 h [32] of 22900 ng/g. The MIC (Pseudomonas) was > 100 µg/mL, the MBC (Bacillus [33]) was 50 µg/mL (≈ 101 µM) and the Tissue distribution [34] was “Undetectable”. For the same compound, the MBC (Escherichia coli [35]) was 1.01 µg/mL (≈ 2.03 µM), the Tissue distribution [36] was “Undetectable” and the MIC (Salmonella typhimurium [37]) was 1.1 µg/mL (≈ 2.22 µM). For the same compound, the half-life [38] was 45 min, the concentration at 0.25 h [39] was 17500 ng/g and the MIC (Neisseria perflava [40]) was < 0.09 µg/mL. It also gave a concentration at 1 h [41] of 64.4 µg/mL, a concentration at 0.25 h [42] of 25100 ng/g and an MIC (Escherichia coli [43]) of 0.6 µg/mL (≈ 1.21 µM). For the same compound, the concentration at 6 h [44] was 3.43 µg/mL.
